Source: ChEMBL document CHEMBL1914423, “New imidazo[2,1-b]thiazole derivatives: synthesis, in vitro anticancer evaluation, and in silico studies” (Eur J Med Chem, 2011)

test system: IGROV-1; test: Anticancer activity against human IGROV1 cells assessed as cell growth at 10^-5 M after 48 hrs by SRB assay; assay type: functional; details: IGROV-1, 48 h, read-out: Activity
Method in brief: (§1)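 NCI-60 single-dose screen at one concentration. Cells grown in RPMI 1640 with 5% FBS and 2 mM L-glutamine, plated at 5000–40,000 cells/well, and pre-incubated 24 h at 37 °C in 5% CO2 before DMSO-dissolved drug was added. Cells fixed with TCA, SRB-stained, absorbance read at 515 nm. Percent growth calculated against time-zero and untreated control plates.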

Point of comparison: `COc1cccc(-c2nc3sccn3c2-c2ccnc(NCCNC(=O)c3ccccc3)n2)c1`, growth at 10 µM 69.2%. Against it:
- COc1cccc(-c2nc3sccn3c2-c2ccnc(NCCNC(=O)Nc3ccccc3)n2)c1 — higher, 97.9%

test system: COLO 205; test: Anticancer activity against human COLO205 cells assessed as cell growth at 10^-5 M after 48 hrs by SRB assay; assay type: functional; details: COLO 205, 48 h, read-out: Activity; method in brief: as §1

Point of comparison: `COc1cccc(-c2nc3sccn3c2-c2ccnc(NCCNC(=O)c3ccccc3)n2)c1`, growth at 10 µM 51.8%. Against it:
- COc1cccc(-c2nc3sccn3c2-c2ccnc(NCCNC(=O)Nc3ccccc3)n2)c1 — higher, 100%

test system: MDA-MB-468; test: Anticancer activity against human MDA-MB-468 cells assessed as cell growth at 10^-5 M after 48 hrs by SRB assay; assay type: functional; details: MDA-MB-468, 48 h, read-out: Activity

Point of comparison: `COc1cccc(-c2nc3sccn3c2-c2ccnc(NCCNC(=O)c3ccccc3)n2)c1`, growth at 10 µM 79.4%. Against it:
- COc1cccc(-c2nc3sccn3c2-c2ccnc(NCCNC(=O)Nc3ccccc3)n2)c1 — higher, 101%

test system: M14; test: Anticancer activity against human M14 cells assessed as cell growth at 10^-5 M after 48 hrs by SRB assay; assay type: functional; details: M14, 48 h, read-out: Activity; method in brief: as §1

Point of comparison: `COc1cccc(-c2nc3sccn3c2-c2ccnc(NCCNC(=O)Nc3ccccc3)n2)c1`, growth at 10 µM 99.1%. Against it:
- COc1cccc(-c2nc3sccn3c2-c2ccnc(NCCNC(=O)c3ccccc3)n2)c1 — lower, 40.1%

test system: UACC-62; test: Anticancer activity against human UACC62 cells assessed as cell growth at 10^-5 M after 48 hrs by SRB assay; assay type: functional; details: UACC-62, 48 h, read-out: Activity
Method in brief: (§2)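 NCI-60 single-dose screen: cells in RPMI 1640 with 5% FBS and 2 mM L-glutamine, plated at 5000–40,000 cells/well by doubling time, and preincubated 24 h at 37 °C. Compound given at one concentration from DMSO stock. Cells TCA-fixed and SRB-stained, absorbance at 515 nm. Percent growth relative to time-zero and untreated controls; inhibition % = 100 − growth %.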

Point of comparison: `COc1cccc(-c2nc3sccn3c2-c2ccnc(NCCNC(=O)Nc3ccccc3)n2)c1`, growth at 10 µM 86%. Against it:
- COc1cccc(-c2nc3sccn3c2-c2ccnc(NCCNC(=O)c3ccccc3)n2)c1 — lower, 24.6%

test system: NCI/ADR-RES; test: Anticancer activity against human NCI/ADR-RES cells assessed as cell growth at 10^-5 M after 48 hrs by SRB assay; assay type: functional; details: read-out: Activity

Point of comparison: `COc1cccc(-c2nc3sccn3c2-c2ccnc(NCCNC(=O)Nc3ccccc3)n2)c1`, growth at 10 µM 96.1%. Against it:
- COc1cccc(-c2nc3sccn3c2-c2ccnc(NCCNC(=O)c3ccccc3)n2)c1 — lower, 70.5%

test system: MDA-MB-435; test: Anticancer activity against human MDA-MB-435 cells assessed as cell growth at 10^-5 M after 48 hrs by SRB assay; assay type: functional; details: MDA-MB-435, 48 h, read-out: Activity

Point of comparison: `COc1cccc(-c2nc3sccn3c2-c2ccnc(NCCNC(=O)Nc3ccccc3)n2)c1`, growth at 10 µM 96.6%. Against it:
- COc1cccc(-c2nc3sccn3c2-c2ccnc(NCCNC(=O)c3ccccc3)n2)c1 — lower, 55.2%

test system: MOLT-4; test: Anticancer activity against human MOLT4 cells assessed as cell growth at 10^-5 M after 48 hrs by SRB assay; assay type: functional; details: MOLT-4, 48 h, read-out: Activity

Point of comparison: `COc1cccc(-c2nc3sccn3c2-c2ccnc(NCCNC(=O)c3ccccc3)n2)c1`, growth at 10 µM 53.4%. Against it:
- COc1cccc(-c2nc3sccn3c2-c2ccnc(NCCNC(=O)Nc3ccccc3)n2)c1 — higher, 74.9%

test system: SNB-19; test: Anticancer activity against human SNB19 cells assessed as cell growth at 10^-5 M after 48 hrs by SRB assay; assay type: functional; details: SNB-19, 48 h, read-out: Activity

Point of comparison: `COc1cccc(-c2nc3sccn3c2-c2ccnc(NCCNC(=O)Nc3ccccc3)n2)c1`, growth at 10 µM 103%. Against it:
- COc1cccc(-c2nc3sccn3c2-c2ccnc(NCCNC(=O)c3ccccc3)n2)c1 — higher, 110%

test system: A549; test: Anticancer activity against human A549 cells assessed as cell growth at 10^-5 M after 48 hrs by SRB assay; assay type: functional; details: A549, 48 h, read-out: Activity; method in brief: as §1

Point of comparison: `COc1cccc(-c2nc3sccn3c2-c2ccnc(NCCNC(=O)c3ccccc3)n2)c1`, growth at 10 µM 75.3%. Against it:
- COc1cccc(-c2nc3sccn3c2-c2ccnc(NCCNC(=O)Nc3ccccc3)n2)c1 — higher, 101%

test system: OVCAR-4; test: Anticancer activity against human OVCAR4 cells assessed as cell growth at 10^-5 M after 48 hrs by SRB assay; assay type: functional; details: OVCAR-4, 48 h, read-out: Activity

Point of comparison: `COc1cccc(-c2nc3sccn3c2-c2ccnc(NCCNC(=O)c3ccccc3)n2)c1`, growth at 10 µM 109%. Against it:
- COc1cccc(-c2nc3sccn3c2-c2ccnc(NCCNC(=O)Nc3ccccc3)n2)c1 — lower, 106%

test system: PC-3; test: Anticancer activity against human PC3 cells assessed as cell growth at 10^-5 M after 48 hrs by SRB assay; assay type: functional; details: PC-3, 48 h, read-out: Activity

Point of comparison: `COc1cccc(-c2nc3sccn3c2-c2ccnc(NCCNC(=O)Nc3ccccc3)n2)c1`, growth at 10 µM 84.2%. Against it:
- COc1cccc(-c2nc3sccn3c2-c2ccnc(NCCNC(=O)c3ccccc3)n2)c1 — lower, 79.7%

test system: not listed separately; test: Antiproliferative activity against human A375P cells after 48 hrs by MTT assay; assay type: functional, cell-based; details: not given
Method in brief: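 A375P cells in DMEM with 10% FBS at 37 °C, 5% CO2. Seeded at 5×10³ cells/well, held 24 h, then treated with 12-point 3-fold serial dilutions for 48 h. Viability by MTT reduction. IC50 values are means of triplicate experiments.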

`COc1cccc(-c2nc3sccn3c2-c2ccnc(NCCNC(=O)Nc3ccccc3)n2)c1` and `COc1cccc(-c2nc3sccn3c2-c2ccnc(NCCNC(=O)c3ccccc3)n2)c1` cannot be ordered by IC50: over 10 µM for the first, over 10 µM for the second.

test system: SN12C; test: Anticancer activity against human SN12C cells assessed as cell growth at 10^-5 M after 48 hrs by SRB assay; assay type: functional; details: read-out: Activity

Point of comparison: `COc1cccc(-c2nc3sccn3c2-c2ccnc(NCCNC(=O)Nc3ccccc3)n2)c1`, growth at 10 µM 65.6%. Against it:
- COc1cccc(-c2nc3sccn3c2-c2ccnc(NCCNC(=O)c3ccccc3)n2)c1 — higher, 84.3%

test system: HCC 2998; test: Anticancer activity against human HCC2998 cells assessed as cell growth at 10^-5 M after 48 hrs by SRB assay; assay type: functional; details: HCC 2998, 48 h, read-out: Activity; method in brief: as §1

Point of comparison: `COc1cccc(-c2nc3sccn3c2-c2ccnc(NCCNC(=O)c3ccccc3)n2)c1`, growth at 10 µM 114%. Against it:
- COc1cccc(-c2nc3sccn3c2-c2ccnc(NCCNC(=O)Nc3ccccc3)n2)c1 — lower, 113%

test system: SW-620; test: Anticancer activity against human SW620 cells assessed as cell growth at 10^-5 M after 48 hrs by SRB assay; assay type: functional; details: SW-620, 48 h, read-out: Activity; method in brief: as §2

Point of comparison: `COc1cccc(-c2nc3sccn3c2-c2ccnc(NCCNC(=O)Nc3ccccc3)n2)c1`, growth at 10 µM 77.3%. Against it:
- COc1cccc(-c2nc3sccn3c2-c2ccnc(NCCNC(=O)c3ccccc3)n2)c1 — higher, 114%

test system: SF-295; test: Anticancer activity against human SF295 cells assessed as cell growth at 10^-5 M after 48 hrs by SRB assay; assay type: functional; details: SF-295, 48 h, read-out: Activity

Point of comparison: `COc1cccc(-c2nc3sccn3c2-c2ccnc(NCCNC(=O)c3ccccc3)n2)c1`, growth at 10 µM 85.4%. Against it:
- COc1cccc(-c2nc3sccn3c2-c2ccnc(NCCNC(=O)Nc3ccccc3)n2)c1 — higher, 110%

test system: K562; test: Anticancer activity against human K562 cells assessed as cell growth at 10^-5 M after 48 hrs by SRB assay; assay type: functional; details: K562, 48 h, read-out: Activity; method in brief: as §1

Point of comparison: `COc1cccc(-c2nc3sccn3c2-c2ccnc(NCCNC(=O)c3ccccc3)n2)c1`, growth at 10 µM 67.5%. Against it:
- COc1cccc(-c2nc3sccn3c2-c2ccnc(NCCNC(=O)Nc3ccccc3)n2)c1 — higher, 99.4%

test system: SK-MEL-28; test: Anticancer activity against human SK-MEL-28 cells assessed as cell growth at 10^-5 M after 48 hrs by SRB assay; assay type: functional; details: SK-MEL-28, 48 h, read-out: Activity

Point of comparison: `COc1cccc(-c2nc3sccn3c2-c2ccnc(NCCNC(=O)c3ccccc3)n2)c1`, growth at 10 µM 64.2%. Against it:
- COc1cccc(-c2nc3sccn3c2-c2ccnc(NCCNC(=O)Nc3ccccc3)n2)c1 — higher, 108%

test system: NCI-H460; test: Anticancer activity against human NCI-H460 cells assessed as cell growth at 10^-5 M after 48 hrs by SRB assay; assay type: functional; details: NCI-H460, 48 h, read-out: Activity

Point of comparison: `COc1cccc(-c2nc3sccn3c2-c2ccnc(NCCNC(=O)Nc3ccccc3)n2)c1`, growth at 10 µM 115%. Against it:
- COc1cccc(-c2nc3sccn3c2-c2ccnc(NCCNC(=O)c3ccccc3)n2)c1 — lower, 84.9%

test system: CAKI-1; test: Anticancer activity against human Caki1 cells assessed as cell growth at 10^-5 M after 48 hrs by SRB assay; assay type: functional; details: CAKI-1, 48 h, read-out: Activity; method in brief: as §1

Point of comparison: `COc1cccc(-c2nc3sccn3c2-c2ccnc(NCCNC(=O)Nc3ccccc3)n2)c1`, growth at 10 µM 117%. Against it:
- COc1cccc(-c2nc3sccn3c2-c2ccnc(NCCNC(=O)c3ccccc3)n2)c1 — lower, 84.3%

test system: UACC-257; test: Anticancer activity against human UACC257 cells assessed as cell growth at 10^-5 M after 48 hrs by SRB assay; assay type: functional; details: UACC-257, 48 h, read-out: Activity; method in brief: as §2

Point of comparison: `COc1cccc(-c2nc3sccn3c2-c2ccnc(NCCNC(=O)c3ccccc3)n2)c1`, growth at 10 µM 69.7%. Against it:
- COc1cccc(-c2nc3sccn3c2-c2ccnc(NCCNC(=O)Nc3ccccc3)n2)c1 — higher, 119%

test system: HL-60(TB); test: Anticancer activity against human HL-60(TB) cells assessed as cell growth at 10^-5 M after 48 hrs by SRB assay; assay type: functional; details: HL-60, 48 h, read-out: Activity
Method in brief: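 NCI-60 single-dose screen. Cells in RPMI 1640 with 5% FBS and 2 mM L-glutamine were plated at 5000–40,000 cells/well and preincubated 24 h at 37 °C before one compound concentration. Time-zero plates were TCA-fixed at drug addition. For suspension cells, settled cells were fixed with cold TCA, then SRB-stained and read at 515 nm. Percent growth was calculated from time-zero, control and treated absorbances.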

Point of comparison: `COc1cccc(-c2nc3sccn3c2-c2ccnc(NCCNC(=O)c3ccccc3)n2)c1`, growth at 10 µM 94.2%. Against it:
- COc1cccc(-c2nc3sccn3c2-c2ccnc(NCCNC(=O)Nc3ccccc3)n2)c1 — higher, 122%

test system: SK-MEL-5; test: Anticancer activity against human SK-MEL-5 cells assessed as cell growth at 10^-5 M after 48 hrs by SRB assay; assay type: functional; details: SK-MEL-5, 48 h, read-out: Activity

Point of comparison: `COc1cccc(-c2nc3sccn3c2-c2ccnc(NCCNC(=O)Nc3ccccc3)n2)c1`, growth at 10 µM 81.9%. Against it:
- COc1cccc(-c2nc3sccn3c2-c2ccnc(NCCNC(=O)c3ccccc3)n2)c1 — lower, 55.3%

test system: RXF 393; test: Anticancer activity against human RXF393 cells assessed as cell growth at 10^-5 M after 48 hrs by SRB assay; assay type: functional; details: RXF 393, 48 h, read-out: Activity

Point of comparison: `COc1cccc(-c2nc3sccn3c2-c2ccnc(NCCNC(=O)Nc3ccccc3)n2)c1`, growth at 10 µM 107%. Against it:
- COc1cccc(-c2nc3sccn3c2-c2ccnc(NCCNC(=O)c3ccccc3)n2)c1 — lower, 86.3%

test system: SR; test: Anticancer activity against human SR cells assessed as cell growth at 10^-5 M after 48 hrs by SRB assay; assay type: functional; details: read-out: Activity; method in brief: as §2

Point of comparison: `COc1cccc(-c2nc3sccn3c2-c2ccnc(NCCNC(=O)Nc3ccccc3)n2)c1`, growth at 10 µM 93.1%. Against it:
- COc1cccc(-c2nc3sccn3c2-c2ccnc(NCCNC(=O)c3ccccc3)n2)c1 — lower, 79.8%
